Experimental data from ChEMBL document CHEMBL3120065, “Antifungal ether diglycosides from Matayba guianensis Aublet” (Bioorg Med Chem Lett, 2014).
In brackets after ≈: the same amount, converted by molar mass.

How the values were obtained:
[1] = test system: Candida parapsilosis; test: Antifungal activity against Candida parapsilosis ATCC 22019 assessed as growth inhibition by microdliution method; type: functional; conditions: Lodderomyces parapsilosis
[2] = test system: PBMC; test: Cytotoxicity against human PBMC assessed as cell viability after 72 hrs by MTT assay; type: cell-based
Procedure, shortened: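 Normal proliferating human peripheral blood mononuclear cells exposed to compound for 72 h; viability read by MTT; result given as IC50.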

[3] = Selectivity index, ratio of IC50 for human PBMC to MIC for Candida parapsilosis ATCC 22019
[4] = test system: Plasmodium falciparum; test: Antiplasmodial activity against Plasmodium falciparum assessed as growth inhibition; type: functional, organism-based

| SMILES | MIC [1] | IC50 [2] | Selectivity Index [3] | IC50 [4] |
| --- | --- | --- | --- | --- |
| CCCCCCCCCCCCCCCCO[C@@H]1O[C@H](CO)[C@@H](O)[C@H](O)[C@H]1O[C@@H]1O[C@@H](C)[C@H](OC(C)=O)[C@@H](O)[C@H]1OC(C)=O | 6.31 µM | > 39.4 µM |  |  |
| CCCCCCCCCCCCCCCCO[C@@H]1O[C@H](CO)[C@@H](O)[C@H](O)[C@H]1O[C@@H]1O[C@@H](C)[C@H](OC(C)=O)[C@@H](OC(C)=O)[C@H]1O | 3.15 µM | > 39.4 µM | 12.5 |  |
| CCCCCCCCCCCCCCCCO[C@@H]1O[C@H](CO)[C@@H](O)[C@H](O)[C@H]1O[C@@H]1O[C@@H](C)[C@H](OC(C)=O)[C@@H](OC(C)=O)[C@H]1OC(C)=O | 189 µM | 25.4 µM |  |  |
| CCCCCCCCCCCCCCCCO[C@@H]1O[C@H](COC(=O)CCCCCCCCCCCCCCC)[C@@H](O)[C@H](O)[C@H]1O[C@@H]1O[C@@H](C)[C@H](OC(C)=O)[C@@H](OC(C)=O)[C@H]1OC(C)=O |  |  |  | 4.7 µg/mL (≈ 5.14 µM) |
| CCCCCCCCCCCCCCCCO[C@@H]1O[C@H](COC(C)=O)[C@@H](OC(C)=O)[C@H](O)[C@H]1O[C@@H]1O[C@@H](C)[C@H](OC(C)=O)[C@@H](OC(C)=O)[C@H]1OC(C)=O |  |  |  | 7.1 µg/mL (≈ 9.33 µM) |
| CCCCCCCCCCCCCCCCO[C@@H]1O[C@H](COC(C)=O)[C@@H](O)[C@H](OC(C)=O)[C@H]1O[C@@H]1O[C@@H](C)[C@H](OC(C)=O)[C@@H](OC(C)=O)[C@H]1OC(C)=O |  |  |  | 13 µg/mL (≈ 17.1 µM) |
| CCCCCCCCCCCCCCCCO[C@@H]1O[C@H](COC(C)=O)[C@@H](O)[C@H](O)[C@H]1O[C@@H]1O[C@@H](C)[C@H](OC(C)=O)[C@@H](OC(C)=O)[C@H]1OC(C)=O |  |  |  | 15.7 µg/mL (≈ 21.8 µM) |
| C[C@@H]1[C@H](O)[C@@H](C)/C=C/C=C/C=C/C=C/C=C/C=C/C=C/[C@H](O[C@@H]2O[C@H](C)[C@@H](O)[C@H](N)[C@@H]2O)C[C@@H]2O[C@](O)(C[C@@H](O)C[C@@H](O)[C@H](O)CC[C@@H](O)C[C@@H](O)CC(=O)O[C@H]1C)C[C@H](O)[C@H]2C(=O)O [AMPHOTERICIN B] | 4.33 µM | > 5.41 µM |  |  |
| COc1cccc2c1C(=O)c1c(O)c3c(c(O)c1C2=O)C[C@@](O)(C(=O)CO)C[C@@H]3O[C@H]1C[C@H](N)[C@H](O)[C@H](C)O1 [DOXORUBICIN] |  | 1.7 µM |  |  |
| OC(Cn1cncn1)(Cn1cncn1)c1ccc(F)cc1F [FLUCONAZOLE] | 0.2 µM | > 16.3 µM |  |  |
| CCC(C)n1ncn(-c2ccc(N3CCN(c4ccc(OCC5COC(Cn6cncn6)(c6ccc(Cl)cc6Cl)O5)cc4)CC3)cc2)c1=O (stereo not drawn) [ITRACONAZOLE] | 0.71 µM | 1.53 µM |  |  |
